In ChEMBL document CHEMBL4118285, “Synthesis and antibacterial activity of novel ketolides with 11,12-quinoylalkyl side chains” (2018):
Converted amounts (≈) assume the structure as drawn.

What was measured:
Assay type in all cases: functional
[1] = test system: Haemophilus influenzae; experiment: Antibacterial activity against azithromycin-sensitive Haemophilus influenzae 11P042 by broth microdilution method
In short: (§1)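 MICs were determined by broth microdilution following CLSI recommendations, with clarithromycin and telithromycin run as reference antibiotics.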

[2] = test system: Staphylococcus epidermidis; experiment: Antibacterial activity against methicillin-resistant Staphylococcus epidermidis 11C176 by broth microdilution method
In short: (§2)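 MIC values were determined by broth microdilution following Clinical and Laboratory Standards Institute (CLSI) recommendations.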

[3] = test system: Streptococcus pneumoniae; experiment: Antibacterial activity against erythromycin-sensitive Streptococcus pneumoniae 11G364 by broth microdilution method; in short: as §1
[4] = test system: Streptococcus pyogenes; experiment: Antibacterial activity against erythromycin-sensitive Streptococcus pyogenes 11L264 by broth microdilution method; in short: as §1
[5] = test system: Streptococcus pneumoniae; experiment: Antibacterial activity against erythromycin-resistant Streptococcus pneumoniae 11 J011 by broth microdilution method; in short: as §2
[6] = test system: Staphylococcus aureus; experiment: Antibacterial activity against methicillin-sensitive Staphylococcus aureus 11B122 by broth microdilution method; in short: as §1
[7] = test system: Streptococcus pyogenes; experiment: Antibacterial activity against erythromycin-resistant Streptococcus pyogenes 11 N369 by broth microdilution method; in short: as §2
[8] = test system: Haemophilus influenzae; experiment: Antibacterial activity against azithromycin-resistant Haemophilus influenzae 11Q373 by broth microdilution method; in short: as §2
[9] = test system: Staphylococcus aureus; experiment: Antibacterial activity against methicillin-resistant Staphylococcus aureus 11B117 by broth microdilution method; in short: as §2
[10] = test system: Staphylococcus epidermidis; experiment: Antibacterial activity against methicillin-sensitive Staphylococcus epidermidis 11X315 by broth microdilution method; in short: as §2
[11] = test system: Staphylococcus epidermidis; experiment: Antibacterial activity against methicillin-sensitive Staphylococcus epidermidis ATCC 12228 by broth microdilution method; in short: as §1
[12] = test system: Moraxella catarrhalis; experiment: Antibacterial activity against clarithromycin-sensitive Moraxella catarrhalis 12-1 by broth microdilution method; in short: as §1
[13] = test system: Streptococcus pyogenes; experiment: Antibacterial activity against methicillin-resistant Streptococcus pyogenes 12-1 by broth microdilution method; in short: as §2
[14] = test system: Streptococcus pyogenes; experiment: Antibacterial activity against […] Streptococcus pyogenes 12-8 by broth microdilution method; in short: as §1
[15] = test system: Pseudomonas aeruginosa; experiment: Antibacterial activity against Pseudomonas aeruginosa ATCC 27853 by broth microdilution method; in short: as §1
[16] = test system: Staphylococcus aureus; experiment: Antibacterial activity against methicillin-sensitive Staphylococcus aureus ATCC 29213 by broth microdilution method; in short: as §1
[17] = test system: Klebsiella pneumoniae; experiment: Antibacterial activity against extended spectrum beta-lactamases producing Klebsiella pneumoniae ATCC 700603 by broth microdilution method; in short: as §1
[18] = test system: Staphylococcus aureus; experiment: Antibacterial activity against methicillin-resistant Staphylococcus aureus ATCC 33591 by broth microdilution method; in short: as §2
[19] = test system: Escherichia coli; experiment: Antibacterial activity against extended spectrum beta-lactamases non-producing Escherichia coli ATCC 25922 by broth microdilution method; in short: as §1
[20] = test system: Moraxella catarrhalis; experiment: Antibacterial activity against clarithromycin-resistant Moraxella catarrhalis 12-2 by broth microdilution method; in short: as §2
[21] = test system: Staphylococcus epidermidis; experiment: Antibacterial activity against methicillin-resistant Staphylococcus epidermidis 13-3 by broth microdilution method; in short: as §2

Row | Structure (SMILES) | MIC [1] [µg/mL] | MIC [2] [µg/mL] | MIC [3] [µg/mL] | MIC [4] [µg/mL] | MIC [5] [µg/mL] | MIC [6] [µg/mL] | MIC [7] [µg/mL] | MIC [8] [µg/mL] | MIC [9] [µg/mL] | MIC [11] [µg/mL] | MIC [12] [µg/mL] | MIC [13] [µg/mL] | MIC [14] [µg/mL] | MIC [15] [µg/mL] | MIC [16] [µg/mL] | MIC [17] [µg/mL] | MIC [18] [µg/mL] | MIC [19] [µg/mL] | MIC [20] [µg/mL] | MIC [21] [µg/mL] | other results
1 | CC[C@H]1OC(=O)[C@H](C)C(=O)[C@H](C)[C@@H](O[C@@H]2O[C@H](C)C[C@H](N(C)C)[C@H]2O)[C@](C)(OC)C[C@@H](C)C(=O)[C@H](C)[C@H]2N(CCCSc3cnc4ccccc4c3)C(=O)O[C@]12C | 16 (≈ 19.7 µM) | 0.125 (≈ 0.154 µM) | 0.008 (≈ 0.00983 µM) | 0.016 (≈ 0.0197 µM) | 0.125 (≈ 0.154 µM) | 0.125 (≈ 0.154 µM) | 0.5 (≈ 0.614 µM) | 32 (≈ 39.3 µM) | > 64 | – | – | – | – | – | – | – | – | – | – | – | MIC [10]: 0.125 µg/mL (≈ 0.154 µM)
2 | CC[C@H]1OC(=O)[C@H](C)C(=O)[C@H](C)[C@@H](O[C@@H]2O[C@H](C)C[C@H](N(C)C)[C@H]2O)[C@](C)(OC)C[C@@H](C)C(=O)[C@H](C)[C@H]2N(CC/C=C/c3cncc4cc(OCc5ccccc5)ccc34)C(=O)O[C@]12C | – | – | – | – | – | – | – | – | – | 1 (≈ 1.11 µM) | 0.5 (≈ 0.555 µM) | 8 (≈ 8.89 µM) | 0.25 (≈ 0.278 µM) | > 256 | 1 (≈ 1.11 µM) | > 256 | 8 (≈ 8.89 µM) | > 256 | 8 (≈ 8.89 µM) | 16 (≈ 17.8 µM) | –
3 | CC[C@H]1OC(=O)[C@@](C)(F)C(=O)[C@H](C)[C@@H](O[C@@H]2O[C@H](C)C[C@H](N(C)C)[C@H]2O)[C@](C)(OC)C[C@@H](C)C(=O)[C@H](C)[C@H]2N(CCCOc3cnc4ccccc4c3)C(=O)O[C@]12C | – | – | – | – | – | – | – | – | – | 0.015 (≈ 0.0184 µM) | 0.015 (≈ 0.0184 µM) | 64 (≈ 78.4 µM) | 0.015 (≈ 0.0184 µM) | 16 (≈ 19.6 µM) | 0.015 (≈ 0.0184 µM) | 32 (≈ 39.2 µM) | 64 (≈ 78.4 µM) | 8 (≈ 9.8 µM) | 64 (≈ 78.4 µM) | 128 (≈ 157 µM) | –
4 | CC[C@H]1OC(=O)[C@H](C)C(=O)[C@H](C)[C@@H](O[C@@H]2O[C@H](C)C[C@H](N(C)C)[C@H]2O)[C@](C)(OC)C[C@@H](C)C(=O)[C@H](C)[C@H]2N(CC/C=C/c3cncc4ccc(-c5ccccc5)cc34)C(=O)O[C@]12C | – | – | – | – | – | – | – | – | – | 0.5 (≈ 0.575 µM) | 0.125 (≈ 0.144 µM) | 8 (≈ 9.19 µM) | 0.125 (≈ 0.144 µM) | > 256 | 1 (≈ 1.15 µM) | > 256 | 4 (≈ 4.6 µM) | > 256 | 2 (≈ 2.3 µM) | 8 (≈ 9.19 µM) | –
5 | CC[C@H]1OC(=O)[C@H](C)C(=O)[C@H](C)[C@@H](O[C@@H]2O[C@H](C)C[C@H](N(C)C)[C@H]2O)[C@](C)(OC)C[C@@H](C)C(=O)[C@H](C)[C@H]2N(CCCCc3cnc4ccccc4c3)C(=O)O[C@]12C | 0.5 (≈ 0.628 µM) | 0.062 (≈ 0.0779 µM) | ≤ 0.004 | 0.008 (≈ 0.0101 µM) | 0.062 (≈ 0.0779 µM) | 0.125 (≈ 0.157 µM) | 0.5 (≈ 0.628 µM) | 4 (≈ 5.03 µM) | 64 (≈ 80.4 µM) | – | – | – | – | – | – | – | – | – | – | – | MIC [10]: 0.062 µg/mL (≈ 0.0779 µM)
6 | CC[C@H]1OC(=O)[C@H](C)C(=O)[C@H](C)[C@@H](O[C@@H]2O[C@H](C)C[C@H](N(C)C)[C@H]2O)[C@](C)(OC)C[C@@H](C)C(=O)[C@H](C)[C@H]2N(CC/C=C/c3cnc4ccccc4c3)C(=O)O[C@]12C | 1 (≈ 1.26 µM) | 0.062 (≈ 0.0781 µM) | ≤ 0.004 | ≤ 0.004 | 0.031 (≈ 0.039 µM) | 0.125 (≈ 0.157 µM) | 0.25 (≈ 0.315 µM) | 4 (≈ 5.04 µM) | 64 (≈ 80.6 µM) | – | – | – | – | – | – | – | – | – | – | – | MIC [10]: 0.062 µg/mL (≈ 0.0781 µM)
7 | CC[C@H]1OC(=O)[C@H](C)C(=O)[C@H](C)[C@@H](O[C@@H]2O[C@H](C)C[C@H](N(C)C)[C@H]2O)[C@](C)(OC)C[C@@H](C)C(=O)[C@H](C)[C@H]2N(CC/C=C/c3cncc4cc(C)ccc34)C(=O)O[C@]12C | – | – | – | – | – | – | – | – | – | 0.06 (≈ 0.0743 µM) | 0.015 (≈ 0.0186 µM) | 64 (≈ 79.2 µM) | 0.015 (≈ 0.0186 µM) | 64 (≈ 79.2 µM) | 0.06 (≈ 0.0743 µM) | > 256 | 64 (≈ 79.2 µM) | 64 (≈ 79.2 µM) | 32 (≈ 39.6 µM) | 128 (≈ 158 µM) | –
8 | CC[C@H]1OC(=O)[C@H](C)C(=O)[C@H](C)[C@@H](O[C@@H]2O[C@H](C)C[C@H](N(C)C)[C@H]2O)[C@](C)(OC)C[C@@H](C)C(=O)[C@H](C)[C@H]2N(CC/C=C/c3cncc4cc(OC)ccc34)C(=O)O[C@]12C | – | – | – | – | – | – | – | – | – | 0.015 (≈ 0.0182 µM) | 0.015 (≈ 0.0182 µM) | 32 (≈ 38.8 µM) | 0.015 (≈ 0.0182 µM) | 64 (≈ 77.7 µM) | 0.06 (≈ 0.0728 µM) | > 256 | 64 (≈ 77.7 µM) | 64 (≈ 77.7 µM) | 8 (≈ 9.71 µM) | 64 (≈ 77.7 µM) | –
9 | CC[C@H]1OC(=O)[C@H](C)C(=O)[C@H](C)[C@@H](O[C@@H]2O[C@H](C)C[C@H](N(C)C)[C@H]2O)[C@](C)(OC)C[C@@H](C)C(=O)[C@H](C)[C@H]2N(CC/C=C/c3cncc4ccccc34)C(=O)O[C@]12C | – | – | – | – | – | – | – | – | – | 0.03 (≈ 0.0378 µM) | 0.015 (≈ 0.0189 µM) | 64 (≈ 80.6 µM) | 0.015 (≈ 0.0189 µM) | 32 (≈ 40.3 µM) | 0.015 (≈ 0.0189 µM) | 64 (≈ 80.6 µM) | 64 (≈ 80.6 µM) | 16 (≈ 20.2 µM) | 32 (≈ 40.3 µM) | 64 (≈ 80.6 µM) | –
10 | CC[C@H]1OC(=O)[C@H](C)C(=O)[C@H](C)[C@@H](O[C@@H]2O[C@H](C)C[C@H](N(C)C)[C@H]2O)[C@](C)(OC)C[C@@H](C)C(=O)[C@H](C)[C@H]2N(CCCNc3cnc4ccccc4c3)C(=O)O[C@]12C | 8 (≈ 10 µM) | 0.5 (≈ 0.627 µM) | 0.016 (≈ 0.0201 µM) | 0.031 (≈ 0.0389 µM) | 0.5 (≈ 0.627 µM) | 0.5 (≈ 0.627 µM) | 64 (≈ 80.3 µM) | 8 (≈ 10 µM) | > 64 | – | – | – | – | – | – | – | – | – | – | – | MIC [10]: 0.5 µg/mL (≈ 0.627 µM)
11 | CC[C@H]1OC(=O)[C@H](C)C(=O)[C@H](C)[C@@H](O[C@@H]2O[C@H](C)C[C@H](N(C)C)[C@H]2O)[C@](C)(OC)C[C@@H](C)C(=O)[C@H](C)[C@H]2N(CCCOc3ccc4cccnc4c3)C(=O)O[C@]12C | – | – | – | – | – | – | – | – | – | 0.03 (≈ 0.0376 µM) | 0.015 (≈ 0.0188 µM) | > 256 | 0.015 (≈ 0.0188 µM) | 32 (≈ 40.1 µM) | 0.015 (≈ 0.0188 µM) | 128 (≈ 160 µM) | 256 (≈ 321 µM) | 16 (≈ 20.1 µM) | 64 (≈ 80.2 µM) | > 256 | –
12 | CC[C@H]1OC(=O)[C@@](C)(F)C(=O)[C@H](C)[C@@H](O[C@@H]2O[C@H](C)C[C@H](N(C)C)[C@H]2O)[C@](C)(OC)C[C@@H](C)C(=O)[C@H](C)[C@H]2N(CC/C=C/c3cnc4ccccc4c3)C(=O)O[C@]12C | – | – | – | – | – | – | – | – | – | 0.015 (≈ 0.0185 µM) | 0.015 (≈ 0.0185 µM) | 16 (≈ 19.7 µM) | 0.015 (≈ 0.0185 µM) | 16 (≈ 19.7 µM) | 0.015 (≈ 0.0185 µM) | 32 (≈ 39.4 µM) | 32 (≈ 39.4 µM) | 8 (≈ 9.85 µM) | 16 (≈ 19.7 µM) | 32 (≈ 39.4 µM) | –
13 | CC[C@H]1OC(=O)[C@H](C)C(=O)[C@H](C)[C@@H](O[C@@H]2O[C@H](C)C[C@H](N(C)C)[C@H]2O)[C@](C)(OC)C[C@@H](C)C(=O)[C@H](C)[C@H]2N(CC/C=C/c3cncc4ccc(OCc5ccccc5)cc34)C(=O)O[C@]12C | – | – | – | – | – | – | – | – | – | 1 (≈ 1.11 µM) | 1 (≈ 1.11 µM) | 8 (≈ 8.89 µM) | 0.125 (≈ 0.139 µM) | > 256 | 1 (≈ 1.11 µM) | > 256 | 8 (≈ 8.89 µM) | > 256 | 4 (≈ 4.44 µM) | 8 (≈ 8.89 µM) | –
